{"data": "Experimental data of several laboratories", "target": "Cyclin-dependent kinase 9 (CDK9, Homo sapiens, UniProt P50750)"}
{"SMILES": "CNC(=O)[C@@H]1CC[C@@H](n2c(-c3ccc4cnccc4c3)nc3ccc(C(=O)NCc4cccc(C(N)=O)c4)cc32)C1", "observed": "binding", "method": "competition with immobilised ligand", "tested at": "1 µM", "remaining binding [%]": 100}
{"SMILES": "CO[C@H]1CC[C@H](CNc2ccc(S(=O)(=O)NC(=O)c3ccc(N4CCN(CC5=C(c6ccc(Cl)cc6)CC(C)(C)CC5)CC4)cc3Oc3cnc4[nH]ccc4c3)cc2[N+](=O)[O-])CC1", "observed": "cell-free assay", "method": "competition with immobilised ligand", "tested at": "1 µM", "remaining binding [%]": 91}
{"SMILES": "N#Cc1ccccc1CSc1nnc2c(n1)[nH]c1ccccc12", "observed": "binding", "method": "competition with immobilised ligand", "tested at": "10 µM", "remaining binding [%]": 84}
{"SMILES": "CN(CCCC(F)(F)F)c1nccc(-c2cnn3ncccc23)n1", "observed": "binding", "tested at": "1 µM", "remaining binding [%]": 100}
{"SMILES": "Nc1cnc(N2CCc3cc(S(=O)(=O)Nc4c(F)cc(Cl)cc4F)cc(N4CCCC4=O)c32)nc1", "observed": "cell-free assay", "method": "competition with immobilised ligand", "tested at": "1 µM", "remaining binding [%]": 100}
{"SMILES": "N[C@@H]1CCN(c2nccc(-c3cnn4ncccc34)n2)C1", "observed": "binding", "tested at": "1 µM", "remaining binding [%]": 100}
{"SMILES": "O=C(NCCCN1CCOCC1)c1ccc(Nc2ncc(Cl)c(-c3ccc(Cl)s3)n2)cc1", "observed": "binding", "method": "competition with immobilised ligand", "tested at": "1 µM", "remaining binding [%]": 56}
{"SMILES": "C=CC(=O)N1CCC(C(=O)NCC(=O)N2CCN(c3nc(-c4cnc(N)nc4C(F)F)nc(N4CCOCC4)n3)CC2)CC1", "observed": "binding", "method": "competition with immobilised ligand", "tested at": "1 µM", "remaining binding [%]": 98}
{"SMILES": "CCOCCn1cc(C(=O)Nc2ccc(-n3nc(-c4cccnc4)cc3C(F)(F)F)cn2)ccc1=O", "observed": "cell-free assay", "method": "competition with immobilised ligand", "tested at": "1 µM", "remaining binding [%]": 97}
{"SMILES": "CN(C)c1nccc(-c2cnn3ncccc23)n1", "observed": "binding", "tested at": "1 µM", "remaining binding [%]": 100}
{"SMILES": "C[C@@H](c1ccc(-n2cnc3c(N)ncnc32)cc1)N1CCc2nn(C)c(Cc3ccccc3)c2C1=O", "observed": "binding", "method": "competition with immobilised ligand", "tested at": "0.1 µM", "remaining binding [%]": 85}
{"SMILES": "CN(C)c1ncc(F)c(-c2cnn3ncccc23)n1", "observed": "binding", "tested at": "1 µM", "remaining binding [%]": 100}
{"SMILES": "C[C@@H]1CN(c2ccc3ncc(-c4ccc5[nH]nc(C6CC6)c5c4)n3n2)C[C@H](C)O1", "observed": "binding", "method": "competition with immobilised ligand", "tested at": "0.5 µM", "remaining binding [%]": 78}
{"SMILES": "O=C(Nc1c[nH]nc1C(=O)NC1CCNCC1)c1cc(F)cc(F)c1", "observed": "binding", "method": "competition with immobilised ligand", "tested at": "1 µM", "remaining binding [%]": 72}
{"SMILES": "CCC(=O)N[C@H]1CC[C@@H](C(=O)N(C)c2ccc(-c3nc4ccccc4o3)cc2)C1", "observed": "cell-free assay", "method": "competition with immobilised ligand", "tested at": "1 µM", "remaining binding [%]": 95}
{"SMILES": "CC(C)(C)c1ccc(-c2nc(CBr)nn2-c2cccc(O)c2)cc1", "observed": "cell-free assay", "method": "competition with immobilised ligand", "tested at": "10 µM", "remaining binding [%]": 91}
{"SMILES": "O=C(NCCCN1CCOCC1)c1ccc(Nc2nccc(-c3cc4ccccc4s3)n2)cc1", "observed": "binding", "method": "competition with immobilised ligand", "tested at": "1 µM", "remaining binding [%]": 52}
{"SMILES": "COc1ccc2c(O[C@@H]3C[C@H]4C(=O)N[C@]5(C(=O)O)CC5/C=C\\CCCCC[C@H](NC(=O)OC5CCCC5)C(=O)N4C3)cc(-c3csc(NC(=O)C(C)C)n3)nc2c1C (stereo partly drawn)", "observed": "cell-free assay", "method": "competition with immobilised ligand", "tested at": "1 µM", "remaining binding [%]": 83}
{"SMILES": "COc1cnc(Nc2cccc(S(N)(=O)=O)c2)nc1N1CCN(c2ccccc2)C(=O)C1", "observed": "binding", "method": "competition with immobilised ligand", "tested at": "1 µM", "remaining binding [%]": 100}
{"SMILES": "COc1ncc2cc3ccccc3nc2c1C#N", "observed": "cell-free assay", "method": "competition with immobilised ligand", "tested at": "5 µM", "remaining binding [%]": 91}
{"SMILES": "COc1ccc2c(c1)O[C@@H](c1ccc(OC)c(OC)c1)C[C@H]2NC(=O)C1(c2ccc3c(c2)OC(F)(F)O3)CC1", "observed": "cell-free assay", "method": "competition with immobilised ligand", "tested at": "1 µM", "remaining binding [%]": 89}
{"SMILES": "Cc1cnn2ncc(-c3ccnc(N(C)C)n3)c2c1", "observed": "binding", "tested at": "1 µM", "remaining binding [%]": 91}
{"SMILES": "Cc1c(C(=O)O)cc(-c2ccc(C3CCNCC3)cc2)c2ccc(-c3ccc(C(F)(F)F)cc3)cc12", "observed": "binding", "method": "competition with immobilised ligand", "tested at": "1 µM", "remaining binding [%]": 100}
{"SMILES": "Cc1cnc(Nc2ccc(C(=O)N3CCC(N4CCCC4)CC3)cc2)nc1-c1cc2ccccc2s1", "observed": "binding", "method": "competition with immobilised ligand", "tested at": "1 µM", "remaining binding [%]": 82}
